Data taken from ChEMBL document CHEMBL2440116, “Structure-activity relationships of 2-aminothiazoles effective against Mycobacterium tuberculosis” (Bioorg Med Chem, 2013).
Values after ≈ are worked out from the molar mass of the structure shown.

Assays:
[1] = test system: Mycobacterium tuberculosis; experiment: Antitubercular activity against Mycobacterium tuberculosis H37Rv in GAST media with glycerol and alanine after 7 to 14 days by broth microdilution method; format: functional
[2] = test system: Mycobacterium tuberculosis; experiment: Antitubercular activity against Mycobacterium tuberculosis H37Rv in Middlebrook 7H9 broth with butyrate after 7 to 14 days by broth microdilution method; format: functional
[3] = test system: Mycobacterium tuberculosis; experiment: Antitubercular activity against Mycobacterium tuberculosis H37Rv in Middlebrook 7H9 broth with glucose after 7 to 14 days by broth microdilution method; format: functional
In short: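 Broth microdilution of H37Rv in 7H9 with 0.8 g/L NaCl, 5 g/L BSA fraction V, 4 g/L glucose and 0.05% Tyloxapol. Run in quadruplicate from DMSO stocks with DMSO controls; isoniazid positive control.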

[4] = Therapeutic index, ratio of EC50 for african green monkey Vero cells to MIC for Mycobacterium tuberculosis H37Rv; format: cell-based; settings: read-out: TI
Vero = experiment: Cytotoxicity against african green monkey Vero cells after 72 hrs by MTT assay; format: cell-based; settings: Chlorocebus sabaeus
In short: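 Vero (CCL-81) cells in MEM with 10% FBS, penicillin-streptomycin and Glutamax, seeded at 3.0×10⁴ per well and left to adhere overnight. Compounds added from DMSO at final 100–0.16 μM, triplicate, for 72 h at 37 °C, 4.5% CO2. Then MTT 1.0 mg/mL in phenol-red-free RPMI for 3 h, formazan dissolved in isopropanol, A570 minus A690. Viability taken relative to DMSO control; EC50 from dose-response curves.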

| SMILES | MIC99 [1] [µM] | MIC99 [2] [µM] | MIC99 [3] [µM] | selectivity ratio [4] | EC50 (Vero) [µM] |
| --- | --- | --- | --- | --- | --- |
| Cc1cccc(Nc2nc(-c3ccccn3)cs2)c1C | 3.1 (≈ 0.872 µg/mL) | 12.5 (≈ 3.52 µg/mL) | 12.5 (≈ 3.52 µg/mL) | – | – |
| Cc1ccc(Nc2nc(-c3ccccn3)cs2)cc1 | 6.3 (≈ 1.68 µg/mL) | 12.5 (≈ 3.34 µg/mL) | 12.5 (≈ 3.34 µg/mL) | – | – |
| Cc1ccccc1Nc1nc(-c2ccccn2)cs1 | 3.1 (≈ 0.829 µg/mL) | 12.5 (≈ 3.34 µg/mL) | 12.5 (≈ 3.34 µg/mL) | – | – |
| CCCC(=O)Nc1nc(-c2ccccn2)cs1 | 12.5 (≈ 3.09 µg/mL) | 25 (≈ 6.18 µg/mL) | 12 (≈ 2.97 µg/mL) | – | – |
| c1ccc(Nc2nc(-c3ccccn3)cs2)nc1 | 0.39 (≈ 0.0992 µg/mL) | 0.39 (≈ 0.0992 µg/mL) | 0.78 (≈ 0.198 µg/mL) | – | – |
| O=C(Nc1nc(-c2ccccn2)cs1)c1ccncc1 | 0.78 (≈ 0.22 µg/mL) | 3.1 (≈ 0.875 µg/mL) | 1.6 (≈ 0.452 µg/mL) | – | – |
| Fc1ccc(Nc2nc(-c3ccccn3)cs2)cc1 | 12.5 (≈ 3.39 µg/mL) | 25 (≈ 6.78 µg/mL) | 25 (≈ 6.78 µg/mL) | – | – |
| Fc1cccc(Nc2nc(-c3ccccn3)cs2)c1 | > 12.5 | 25 (≈ 6.78 µg/mL) | 25 (≈ 6.78 µg/mL) | – | – |
| O=C(Nc1nc(-c2ccccn2)cs1)c1ccc(F)c(F)c1 | 0.39 (≈ 0.124 µg/mL) | 3.1 (≈ 0.984 µg/mL) | 1.6 (≈ 0.508 µg/mL) | – | – |
| O=C(Nc1nnc(-c2ccccn2)s1)c1ccccc1F | > 6.25 | – | > 6.25 | – | – |
| O=C(Nc1nc(-c2ccccn2)cs1)c1ccccc1Cl | – | 0.19 (≈ 0.06 µg/mL) | 0.39 (≈ 0.123 µg/mL) | 1 | 2 |
| O=C(Nc1ccccc1)c1nc(-c2ccccn2)cs1 | > 25 | – | > 25 | – | – |
| FC(F)(F)c1ccccc1Nc1nc(-c2ccccn2)cs1 | 6.3 (≈ 2.02 µg/mL) | 6.3 (≈ 2.02 µg/mL) | 12 (≈ 3.86 µg/mL) | – | – |
| O=C(Nc1nc(-c2ccccn2)cs1)c1ccc(F)cc1 | 0.098 (≈ 0.0293 µg/mL) | 0.19 (≈ 0.0569 µg/mL) | 0.39 (≈ 0.117 µg/mL) | – | 2.5 |
| Cc1ccc(Nc2nc(-c3ccccn3)cs2)c(C)c1 | 6.3 (≈ 1.77 µg/mL) | 12.5 (≈ 3.52 µg/mL) | 12.5 (≈ 3.52 µg/mL) | – | – |
| COc1ccc(Nc2nc(-c3ccccn3)cs2)c(OC)c1 | > 12.5 | 6.3 (≈ 1.97 µg/mL) | 6.3 (≈ 1.97 µg/mL) | – | – |
| CC1CC1C(=O)Nc1nc(-c2ccccn2)cs1 (stereo not given) | – | > 50 | 6.3 (≈ 1.63 µg/mL) | – | – |
| COc1ccc(OC)c(Nc2nc(-c3ccccn3)cs2)c1 | > 12.5 | > 50 | > 50 | – | – |
| Cc1cccc(Nc2nc(-c3ccccn3)cs2)n1 | 0.78 (≈ 0.209 µg/mL) | 3.1 (≈ 0.832 µg/mL) | 6.3 (≈ 1.69 µg/mL) | – | – |
| Fc1ccccc1Nc1nc(-c2ccccn2)cs1 | > 12.5 | 25 (≈ 6.78 µg/mL) | 50 (≈ 13.6 µg/mL) | – | – |

| SMILES | MIC99 [1] [µM] | MIC99 [2] [µM] | MIC99 [3] [µM] | selectivity ratio [4] | EC50 (Vero) [µM] |
| --- | --- | --- | --- | --- | --- |
| FC(F)(F)c1cccc(Nc2nc(-c3ccccn3)cs2)c1 | > 12.5 | 25 (≈ 8.03 µg/mL) | 25 (≈ 8.03 µg/mL) | – | – |
| O=C(Nc1nc(-c2ccccn2)cs1)c1c(F)cccc1Cl | 0.19 (≈ 0.0634 µg/mL) | 0.39 (≈ 0.13 µg/mL) | 0.78 (≈ 0.26 µg/mL) | – | 1.3 |
| O=C(Nc1nc(-c2ccccn2)cs1)c1ccsc1 | 0.78 (≈ 0.224 µg/mL) | 3.1 (≈ 0.891 µg/mL) | 1.6 (≈ 0.46 µg/mL) | – | – |
| O=C(Nc1nc(-c2ccccn2)cs1)c1ccccc1F | 1.6 (≈ 0.479 µg/mL) | 0.39 (≈ 0.117 µg/mL) | 1.6 (≈ 0.479 µg/mL) | – | – |
| O=C(Nc1nc(-c2ccccn2)cs1)c1ccccc1[N+](=O)[O-] | 0.78 (≈ 0.255 µg/mL) | – | 1.6 (≈ 0.522 µg/mL) | – | – |
| O=C(Nc1nc(-c2ccccn2)cs1)c1ccc(F)cc1F | 0.19 (≈ 0.0603 µg/mL) | – | 0.39 (≈ 0.124 µg/mL) | 9 | 7.3 |
| O=C(Nc1nc(-c2ccccn2)cs1)c1cccc([N+](=O)[O-])c1 | 0.78 (≈ 0.255 µg/mL) | – | 1.6 (≈ 0.522 µg/mL) | – | – |
| CCCCCCCC(=O)Nc1nc(-c2ccccn2)cs1 | 0.78 (≈ 0.237 µg/mL) | 6.3 (≈ 1.91 µg/mL) | 6.3 (≈ 1.91 µg/mL) | – | – |
| O=C(Nc1nc(-c2cnccn2)cs1)c1ccccc1 | > 25 | – | > 25 | – | – |
| O=C(Nc1nc(-c2ccccn2)cs1)c1ccccc1Br | 0.098 (≈ 0.0353 µg/mL) | – | 0.39 (≈ 0.14 µg/mL) | – | 3.5 |
| O=C(Nc1nc(-c2ccccn2)cs1)c1ccc(Cl)cc1 | 0.39 (≈ 0.123 µg/mL) | 0.78 (≈ 0.246 µg/mL) | 1.6 (≈ 0.505 µg/mL) | – | – |
| O=C(Nc1nc(-c2ccccn2)cs1)c1ccc(OCc2ccccc2)cc1 | 0.098 (≈ 0.038 µg/mL) | – | 0.19 (≈ 0.0736 µg/mL) | 6 | 2.3 |
| O=C(Nc1nc(-c2ccccn2)cs1)C1CCC1 | 6.3 (≈ 1.63 µg/mL) | 6.3 (≈ 1.63 µg/mL) | 12.5 (≈ 3.24 µg/mL) | – | – |
| O=C(Nc1nnc(-c2ccccn2)o1)c1ccccc1F | 6.25 (≈ 1.78 µg/mL) | – | 12.5 (≈ 3.55 µg/mL) | – | – |
| O=C(Nc1nc(-c2ccccn2)cs1)C1CC1 | 6.3 (≈ 1.55 µg/mL) | 12.5 (≈ 3.07 µg/mL) | 12 (≈ 2.94 µg/mL) | – | – |
| c1ccc(Nc2nc(-c3ccccn3)cs2)cc1 | 12.5 (≈ 3.17 µg/mL) | 12.5 (≈ 3.17 µg/mL) | 25 (≈ 6.33 µg/mL) | – | – |
| Clc1ccc(Nc2nc(-c3ccccn3)cs2)nc1 | 0.39 (≈ 0.113 µg/mL) | 1.6 (≈ 0.462 µg/mL) | 1.6 (≈ 0.462 µg/mL) | – | – |
| CN(C(=O)c1ccccc1)c1nc(-c2ccccn2)cs1 | ≥ 25 | – | > 25 | – | – |
| O=C(Nc1nc(-c2ccccn2)c[nH]1)c1ccccc1 | 3.13 (≈ 0.827 µg/mL) | – | 25 (≈ 6.61 µg/mL) | – | – |
| O=C(Nc1nc(-c2ccccn2)co1)c1ccccc1 | 25 (≈ 6.63 µg/mL) | – | 25 (≈ 6.63 µg/mL) | – | – |

| SMILES | MIC99 [1] [µM] | MIC99 [2] [µM] | MIC99 [3] [µM] | selectivity ratio [4] | EC50 (Vero) [µM] |
| --- | --- | --- | --- | --- | --- |
| COc1cccc(C(=O)Nc2nc(-c3ccccn3)cs2)c1 | 0.098 (≈ 0.0305 µg/mL) | – | 0.19 (≈ 0.0592 µg/mL) | 7 | 2.8 |
| O=C(Nc1nc(-c2ccccn2)cs1)C1CCCC1 | – | 3.1 (≈ 0.847 µg/mL) | 12.5 (≈ 3.42 µg/mL) | – | – |
| FC(F)(F)c1ccc(Nc2nc(-c3ccccn3)cs2)cc1 | ≥ 12.5 | 12.5 (≈ 4.02 µg/mL) | 25 (≈ 8.03 µg/mL) | – | – |
| O=C(Nc1nc(-c2ccccn2)cs1)c1ccoc1 | – | 6.3 (≈ 1.71 µg/mL) | 3.1 (≈ 0.841 µg/mL) | – | – |
| Cc1cccc(Nc2nc(-c3ccccn3)cs2)c1 | 6.3 (≈ 1.68 µg/mL) | 12.5 (≈ 3.34 µg/mL) | 25 (≈ 6.68 µg/mL) | – | – |
| O=C(Nc1nc(-c2ccccn2)cs1)c1ccco1 | 1.6 (≈ 0.434 µg/mL) | 6.3 (≈ 1.71 µg/mL) | 3.1 (≈ 0.841 µg/mL) | – | – |
| O=C(Nc1nc(-c2ccccn2)cs1)c1ccccc1O | 0.19 (≈ 0.0565 µg/mL) | 1.6 (≈ 0.476 µg/mL) | 1.6 (≈ 0.476 µg/mL) | – | – |
| O=C(Nc1nc(-c2ccccn2)cs1)c1cscn1 | > 50 | > 50 | > 50 | – | – |
| O=C(Nc1nc(-c2cscn2)cs1)c1ccccc1 | ≥ 25 | – | > 25 | – | – |
| CCCCCC(=O)Nc1nc(-c2ccccn2)cs1 | 3.1 (≈ 0.854 µg/mL) | 3.1 (≈ 0.854 µg/mL) | 6.3 (≈ 1.73 µg/mL) | – | – |
| Oc1ccccc1Nc1nc(-c2ccccn2)cs1 | > 12.5 | 25 (≈ 6.73 µg/mL) | 50 (≈ 13.5 µg/mL) | – | – |
| O=C(Nc1nc(-c2ccccn2)cs1)c1cccnc1Cl | 0.19 (≈ 0.0602 µg/mL) | – | 0.39 (≈ 0.124 µg/mL) | 2 | 1.9 |
| O=C(Nc1nc(-c2ccccn2)cs1)c1cccnc1 | > 12.5 | 3.1 (≈ 0.875 µg/mL) | 6.3 (≈ 1.78 µg/mL) | – | – |
| CC(=O)c1ccc(C(=O)Nc2nc(-c3ccccn3)cs2)cc1 | – | 0.19 (≈ 0.0614 µg/mL) | 0.39 (≈ 0.126 µg/mL) | – | 10.5 |
| Cc1cccc(C)c1Nc1nc(-c2ccccn2)cs1 | 3.1 (≈ 0.872 µg/mL) | 12.5 (≈ 3.52 µg/mL) | 12.5 (≈ 3.52 µg/mL) | – | – |
| O=C(Nc1nc(-c2ccccn2)cs1)C1CCCCC1 | 1.6 (≈ 0.46 µg/mL) | 3.1 (≈ 0.891 µg/mL) | 6.3 (≈ 1.81 µg/mL) | – | – |
| O=C(Nc1cc(-c2ccccn2)cs1)c1ccccc1 | 12.5 (≈ 3.5 µg/mL) | – | > 25 | – | – |
| O=C(Nc1nc(-c2ccccc2)cs1)c1ccccc1 | ≥ 25 | – | > 25 | – | – |
| O=C(Nc1nc(-c2ccccn2)cs1)c1cccs1 | – | – | 1.6 (≈ 0.46 µg/mL) | – | – |
| CCCCCCCCCC(=O)Nc1nc(-c2ccccn2)cs1 | 1.6 (≈ 0.53 µg/mL) | 3.1 (≈ 1.03 µg/mL) | 6.3 (≈ 2.09 µg/mL) | – | – |
